The structures appear in SMILES notation.

These results are taken from ChEMBL document CHEMBL1155292, “Synthesis, analgesic and anti-inflammatory activities evaluation of some bi-, tri- and tetracyclic condensed pyrimidines” (Eur J Med Chem, 2009).

For series [1], the system named is Rattus norvegicus. The experiment in a line: Antiinflammatory activity in albino rat assessed as inhibition of carrageenan-induced paw edema at 0.029 mmol/kg, po after 1 hr relative to control. The class given is functional. An outline of the steps:
(§1)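 Adult albino rats of either sex, 120–150 g, six per group. Compounds at 0.029 mmol/kg suspended in saline with a few drops of Tween 80 and given by oral stomach tube. After 1 h, 0.1 ml of freshly prepared 1% carrageenan in saline injected subplantar into the right hind paw. Paw thickness measured at 1–4 h; % edema inhibition versus control; mean ± SEM; ANOVA.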
A general note: The carrageenan paw model is a standard test of acute inflammation.

In series [2] the test system is Rattus norvegicus. Kind of series: Gastrointestinal toxicity in albino rat assessed as ulcerogenic index at 0.029 mmol/kg, po after 5 hrs. The class given is organism-based. Particulars: in vivo. An outline of the steps:
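Adult albino rats of either sex (120–150 g), 6 per group, got the test compounds orally by stomach tube as a suspension in saline with a few drops of tween 80. They were the same rats used in the carrageenan paw-edema test. Stomachs were then opened along the great curvature and examined for lesions or bleeding. Ulceration was recorded as the number of rats with ulcers out of 6.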

Series [3] deals with Rattus norvegicus. Kind of series: Antiinflammatory activity in albino rat assessed as inhibition of carrageenan-induced paw edema at 0.029 mmol/kg, po after 2 hrs relative to control. The class given is functional. An outline of the steps:
as §1

Series [4] has as its system Rattus norvegicus. Kind of series: Antiinflammatory activity in albino rat assessed as inhibition of carrageenan-induced paw edema at 0.029 mmol/kg, po after 4 hrs relative to indomethacin. The class given is functional. An outline of the steps: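 Rat carrageenan paw edema: oral 0.029 mmol/kg in saline/Tween 80, 1 h before subplantar 0.1 ml 1% carrageenan into the right hind paw; six rats per group. Potency is % inhibition of the test compound divided by % inhibition of indomethacin at 4 h.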

In series [5] the test system is Mus musculus. Kind of series: Analgesic activity in albino mouse assessed as decrease in acetic acid-induced writhing at 11.55 mg/kg, po administered 1 hr prior to acetic acid challenge relative to control. The class given is functional. An outline of the steps:
(§2)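 Albino mice of either sex, 18–22 g, six per group. Test agents suspended in saline with a few drops of Tween 80 and given by oral stomach tube; controls handled identically without drug. After 1 h, 0.3 ml of 1% acetic acid ip. Writhing contractions counted for 30 min, starting 5 min after injection. % protection versus control mean; mean ± SEM; one-way ANOVA with post hoc test.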
(An intraperitoneal irritant provokes the stretching counted in writhing tests.)

Series [6] concerns Rattus norvegicus. The experiment in a line: Antiinflammatory activity in albino rat assessed as inhibition of carrageenan-induced paw edema at 0.029 mmol/kg, po after 4 hrs relative to control. The class given is functional. An outline of the steps: as §1
Series [7] relates to Rattus norvegicus. Kind of series: Antiinflammatory activity in albino rat assessed as inhibition of carrageenan-induced paw edema at 0.029 mmol/kg, po after 3 hrs relative to control. The class given is functional. An outline of the steps:
as §1

In series [8] the test system is Mus musculus. Kind of series: Analgesic activity in albino mouse assessed as decrease in acetic acid-induced writhing at 12.87 mg/kg, po administered 1 hr prior to acetic acid challenge relative to control. The class given is functional. An outline of the steps: as §2
Series [9] deals with Mus musculus. Kind of series: Analgesic activity in albino mouse assessed as decrease in acetic acid-induced writhing at 2 mg/kg, po administered 1 hr prior to acetic acid challenge. The class given is functional. An outline of the steps:
as §2

Series [10] relates to Mus musculus. Kind of series: Analgesic activity in albino mouse assessed as decrease in acetic acid-induced writhing at 11.96 mg/kg, po administered 1 hr prior to acetic acid challenge relative to control. The class given is functional. An outline of the steps: as §2
Series [11] has as its system Mus musculus. The experiment in a line: Analgesic activity in albino mouse assessed as decrease in acetic acid-induced writhing at 8 mg/kg, po administered 1 hr prior to acetic acid challenge. The class given is functional. An outline of the steps:
as §2

Series [12] concerns Mus musculus. Kind of series: Analgesic activity in albino mouse assessed as decrease in acetic acid-induced writhing at 0.4 mg/kg, po administered 1 hr prior to acetic acid challenge. The class given is functional. An outline of the steps: as §2
The subject of series [13] is Mus musculus. The experiment in a line: Analgesic activity in albino mouse assessed as decrease in acetic acid-induced writhing at 0.8 mg/kg, po administered 1 hr prior to acetic acid challenge. The class given is functional. An outline of the steps:
as §2

Series [14] relates to Mus musculus. The experiment in a line: Analgesic activity in albino mouse assessed as decrease in acetic acid-induced writhing at 1 mg/kg, po administered 1 hr prior to acetic acid challenge. The class given is functional. An outline of the steps: as §2
Series [15] concerns Mus musculus. Kind of series: Analgesic activity in po dosed albino mouse assessed as decrease in acetic acid-induced writhing administered 1 hr prior to acetic acid challenge. The class given is functional, organism-based. An outline of the steps: as §2
For series [16], the system named is Mus musculus. The experiment in a line: Analgesic activity in albino mouse assessed as decrease in acetic acid-induced writhing at 4 mg/kg, po administered 1 hr prior to acetic acid challenge. The class given is functional. An outline of the steps:
as §2

Series [17] has as its system Mus musculus. The experiment in a line: Analgesic activity in albino mouse assessed as decrease in acetic acid-induced writhing at 13.81 mg/kg, po administered 1 hr prior to acetic acid challenge relative to control. The class given is functional. An outline of the steps:
as §2

Series [18] relates to Mus musculus. The experiment in a line: Analgesic activity in albino mouse assessed as decrease in acetic acid-induced writhing at 13.84 mg/kg, po administered 1 hr prior to acetic acid challenge relative to control. The class given is functional. An outline of the steps: as §2
The test system of series [19] is Mus musculus. The experiment in a line: Analgesic activity in albino mouse assessed as decrease in acetic acid-induced writhing at 14.37 mg/kg, po administered 1 hr prior to acetic acid challenge relative to control. The class given is functional. An outline of the steps: as §2
Series [20] concerns Mus musculus. The experiment in a line: Analgesic activity in albino mouse assessed as decrease in acetic acid-induced writhing at 15.26 mg/kg, po administered 1 hr prior to acetic acid challenge relative to control. The class given is functional. An outline of the steps:
as §2

Series [21] has as its system Mus musculus. The experiment in a line: Analgesic activity in albino mouse assessed as decrease in acetic acid-induced writhing at 10 mg/kg, po administered 1 hr prior to acetic acid challenge relative to control. The class given is functional. An outline of the steps: as §2

One may read the inhibition in vivo as the percentage by which the read-out fell short of the control. Regarding `O=C1N(c2ccccc2)c2nc(-c3ccccc3)n3c(=O)[nH]nc3c2C2CCCN12` (configuration not stated), the inhibition in vivo at 29 µmol/kg turned out to be 10.1% in the series on Rattus norvegicus [1], 12.4% in the series with Rattus norvegicus [3], 15.5% in the series with Rattus norvegicus [6] and 17.3% with Rattus norvegicus [7]. In addition, in the series on Rattus norvegicus [2], the UI result was “Non-toxic”. The relative potency at 29 µmol/kg with Rattus norvegicus [4] is 0.56. In addition, the inhibition in vivo at 11.55 mg/kg in the series with Mus musculus [5] worked out at 75.9%.

`CCOC(=O)NNc1nc(-c2ccccc2)nc2c1C1CCCN1C(=O)N2c1ccccc1` (configuration not stated): the inhibition in vivo at 29 µmol/kg with Rattus norvegicus [1] was found to be 19.1%; in the series with Rattus norvegicus [3], 17.4%; in the series on Rattus norvegicus [6], 16.1%; in the series with Rattus norvegicus [7], 18%. Further, the inhibition in vivo at 12.87 mg/kg in the series on Mus musculus [8] was found to be 91.8%. Moreover, the relative potency at 29 µmol/kg with Rattus norvegicus [4] came out at 0.59.

With `O=C1CN2C(=NN1)C1=C(N=C2c2ccccc2)N(c2ccccc2)C(=O)N2CCCC12` (configuration not stated), the inhibition in vivo at 2 mg/kg in the series with Mus musculus [9] worked out at 82.4%. Also, the inhibition in vivo at 29 µmol/kg in the series on Rattus norvegicus [1] amounted to 2.23%; in the series on Rattus norvegicus [3] it was 7.44%; in the series on Rattus norvegicus [6] it was 21.1%; with Rattus norvegicus [7] it was 15.8%. The inhibition in vivo at 11.96 mg/kg in the series with Mus musculus [10] was 91.8%. In the series on Mus musculus [11], the inhibition in vivo at 8 mg/kg turned out to be 88.8%. Further, the UI entry with Rattus norvegicus [2] is recorded as “Non-toxic”. For the same molecule, the inhibition in vivo at 0.4 mg/kg in the series with Mus musculus [12] stood at 43.1%. Moreover, the relative potency at 29 µmol/kg with Rattus norvegicus [4] came out at 0.77. In addition, the inhibition in vivo at 0.8 mg/kg in the series with Mus musculus [13] is 63.3%. The inhibition in vivo at 1 mg/kg in the series on Mus musculus [14] came out at 76.6%. Further, in the series on Mus musculus [15], the IC50 amounted to 0.446 mg/kg. The inhibition in vivo at 4 mg/kg with Mus musculus [16] is 86.1%.

On to `O=C(NNc1nc(-c2ccccc2)nc2c1C1CCCN1C(=O)N2c1ccccc1)c1ccccc1` (configuration not stated), for which the inhibition in vivo at 29 µmol/kg in the series with Rattus norvegicus [1] amounted to 35.9%; with Rattus norvegicus [3], 28.9%; in the series with Rattus norvegicus [6] it was 25.5%; with Rattus norvegicus [7], 27.4%. Besides, the inhibition in vivo at 13.81 mg/kg in the series with Mus musculus [17] came to 71.8%. Besides, in the series on Rattus norvegicus [4], the relative potency at 29 µmol/kg was determined as 0.93.

For the molecule `O=C(NNc1nc(-c2ccccc2)nc2c1C1CCCN1C(=O)N2c1ccccc1)c1cccnc1` (configuration not stated), the inhibition in vivo at 29 µmol/kg was found to be 32.6% in the series on Rattus norvegicus [1], 11.6% in the series on Rattus norvegicus [3], 5.59% in the series on Rattus norvegicus [6] and 8.63% in the series with Rattus norvegicus [7]. In addition, the inhibition in vivo at 13.84 mg/kg with Mus musculus [18] came to 77.9%. Further, in the series on Rattus norvegicus [4], the relative potency at 29 µmol/kg was 0.2.

Turning to `CCOC(=O)c1cnn(-c2nc(-c3ccccc3)nc3c2C2CCCN2C(=O)N3c2ccccc2)c1N` (configuration not stated), the inhibition in vivo at 29 µmol/kg in the series on Rattus norvegicus [1] worked out at 6.74%; with Rattus norvegicus [3], 18.2%; in the series on Rattus norvegicus [6], 11.2%; in the series on Rattus norvegicus [7], 23.7%. The UI result in the series with Rattus norvegicus [2] was “Non-toxic”. The relative potency at 29 µmol/kg in the series with Rattus norvegicus [4] stood at 0.4. The inhibition in vivo at 14.37 mg/kg with Mus musculus [19] is 74.8%.

`Cc1ccc(S(=O)(=O)NNc2nc(-c3ccccc3)nc3c2C2CCCN2C(=O)N3c2ccccc2)cc1` (configuration not stated): in the series on Mus musculus [20], the inhibition in vivo at 15.26 mg/kg is 76.6%. The inhibition in vivo at 29 µmol/kg in the series with Rattus norvegicus [1] was 22.4%; with Rattus norvegicus [3], 16.6%; with Rattus norvegicus [6], 21.7%; with Rattus norvegicus [7] it was 23.1%. The relative potency at 29 µmol/kg in the series with Rattus norvegicus [4] was 0.79.

As for `COc1ccc2c(c1)c(CC(=O)O)c(C)n2C(=O)c1ccc(Cl)cc1` [INDOMETHACIN], the inhibition in vivo at 29 µmol/kg came out at 47.2% in the series on Rattus norvegicus [1], 35.5% with Rattus norvegicus [3], 27.3% with Rattus norvegicus [6] and 30.9% with Rattus norvegicus [7]. Also, the inhibition in vivo at 10 mg/kg with Mus musculus [21] came to 71.6%.
